Source: PubChem BioAssay (several laboratories)
Most compounds without a hit are left out; they make up all but 2.4% or so of the library.
NTR1 agonist = agonists of human neurotensin receptor NTR1 | NTR1-U2OS beta-arrestin-GFP spot imaging, agonist mode | activation, % at 20 µM | 330,000 tested, 0.17% active | AID 493036;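 active = activation at or above 40% of the spot to cytoplasm intensity ratio, with at least 20 cells analyzed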;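 also: 0% = DMSO without peptide and 100% = 100 nM NTR1 peptide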
Target sequence (P30989 whole entry, looked up): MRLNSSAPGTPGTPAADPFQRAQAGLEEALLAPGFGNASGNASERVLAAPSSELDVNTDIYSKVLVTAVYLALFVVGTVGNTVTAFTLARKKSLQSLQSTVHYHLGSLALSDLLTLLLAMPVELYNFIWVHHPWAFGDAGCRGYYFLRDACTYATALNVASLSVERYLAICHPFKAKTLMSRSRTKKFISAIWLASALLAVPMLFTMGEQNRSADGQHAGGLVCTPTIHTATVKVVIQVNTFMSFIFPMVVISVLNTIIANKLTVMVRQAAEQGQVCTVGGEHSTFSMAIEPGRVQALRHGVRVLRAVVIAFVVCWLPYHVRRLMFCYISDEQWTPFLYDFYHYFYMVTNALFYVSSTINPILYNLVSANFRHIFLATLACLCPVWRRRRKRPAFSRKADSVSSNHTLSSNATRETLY
TAG inh = reduces triacylglycerol accumulation in H9c2 cells; Nile Red lipid (TAG) fluorescence; cells loaded with 200 µM oleic acid; inhibition, % at 12.5 µM; 230,000 tested, 0.66% active; AID 651582;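 active = pattern-corrected inhibition of lipid staining of at least 50% with the nuclear-stain viability signal not falling by more than 50%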;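 also: 0% = DMSO wells and 100% = triacsin C control wells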
aDG glyco up = alpha-DG glycosylation activation. Pro5-aDG cells, alpha-DG glycosylation AlphaScreen (IIH6); 0% Pro5, 100% B10-LARGE cell signal. activation, % at 10 µM. 360,000 tested, 0.22% active. AID 624168;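 active = activation of at least 8% versus controls, or a plate z-score of at least 8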;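 also: Pro5 are CHO cells carrying HIG-tagged alpha-DG that lacks glycosylation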
MC4R ag barr = activates human MC4R beta-arrestin recruitment; P32245; U2OS MC4R beta-arrestin complementation, luminescence; percent of melanotan II response, DMSO zero; activation, % at 8.9 µM; 360,000 tested, 0.98% active;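 active = activation above a per-plate cutoff, the mean activation of sample wells on that plate plus 3 SD, cut at about 8% in these data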
MC4R antag cAMP = antagonists of human melanocortin 4 receptor (MC4R). MC4R-expressing cells, MTII-stimulated cAMP, LANCE TR-FRET. inhibition, % at 6.5 µM. 360,000 tested, 0.48% active. P32245;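 active = inhibition above its plate's cutoff, the mean of tested wells on that plate plus 3 SD, cut at about 29% in these data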;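 also: 0% = Melanotan II alone and 100% = Melanotan II plus saturating MCL0020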
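System: U2OS-MC4R stable cell line; Technique: Eu-cAMP/anti-cAMP TR-FRET, emission 671 nm; Repeats: single well per compound; Also added: Melanotan II; Dosing: one concentration, 6.5 µM nominal; Schedule: 30-min compound, 1-h challenge, 1-h detection, room temperature.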
Tb MetRS inh = Trypanosoma brucei MetRS inhibition; purified T. brucei MetRS, ATP depletion, Kinase-Glo luminescence; inhibition, % at 11.9 µM; 360,000 tested, 0.4% active; AID 624268;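 active = inhibition above a per-plate cutoff of the control wells' mean inhibition plus 3 SD, cut at about 5.5% in these data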;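 also: 0% = DMSO wells median and 100% = median of wells with control inhibitor compound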
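Dosing: 11.9 µM single point; system: parasite MetRS enzyme; technique: luminescence of leftover ATP; times: 15 min enzyme-compound preincubation, 2 h reaction, 10 min detection, 25 °C; replicates: each compound tested once; read-out basis: percent inhibition relative to median high and low control wells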
Tb MetRS conf = Trypanosoma brucei MetRS inhibition confirmed. shares compounds with Tb MetRS inh. inhibition, % at 11.9 µM. 1,400 tested, 93% active. T. brucei MetRS enzyme, luminescence (ATP depletion); in the data active = inhibition above about 7%
Jurkat tox = Jurkat T cell cytotoxicity for MetRS hits | AID 624413 | shares compounds with Tb MetRS inh | inhibition, % at 8.3 µM | 1,400 tested, 12% active | Jurkat cells viability, ATP luminescence; in the data active = inhibition above about 15%;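 also: 0% = vehicle and 100% = reference inhibitor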
Tb MetRS inh FP = inhibits T. brucei methionyl tRNA synthetase in orthogonal FP test; purified T. brucei MetRS, fluorescence polarization; inhibition, % at 11.9 µM; 1,400 tested, 44% active; shares compounds with Tb MetRS inh; in the data active = inhibition above about 17%;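 also: 0% = vehicle wells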
Active calls of the source: *; . = not tested or not shown.

SMILES	NTR1 agonist	TAG inh	aDG glyco up	MC4R ag barr	MC4R antag cAMP	Tb MetRS inh	Tb MetRS conf	Jurkat tox	Tb MetRS inh FP
CCSc1nsc(NC(=O)Nc2ccccc2F)n1	5.9	-4.6	0.1	2.6	1.1	7.0*	12.7*	4.6	5.9
O=c1c(Cc2ccc(Cl)cc2Cl)c(O)ccn1Cc1ccncc1	1.6	-3.4	-0.1	-3.5	2.6	27.1*	38.9*	-2.4	26.8*
CC(=O)Nc1cccc(-c2ccnc3c2CC(C)(C(=O)NCc2ccncc2)O3)c1 (configuration not stated)	.	5.3	-0.3	-1.6	5.0	-0.2	.	.	.
OCCNc1nc(Nc2ccccc2)nc2ccccc12	0.8	-4.1	-0.3	0.0	-0.1	11.2*	31.1*	-0.8	7.9
Nc1nc2n(n1)C(c1ccco1)CC(c1ccc(Cl)cc1Cl)N2 (configuration not stated)	-1.2	.	0.0	0.3	24.9	9.6*	17.5*	4.7	0.8
Cc1cc(N2C(=O)C(O)=C(C(=O)c3ccco3)C2c2ccc(Cl)cc2)no1 (configuration not stated)	0.6	.	-0.1	-3.9	9.7	6.1*	3.8	6.0	-3.4
Cn1c(N)c(C(=O)COC(=O)c2cc(-c3ccccc3)nc3ccccc23)c(=O)n(Cc2ccccc2)c1=O	20.2	23.5	-0.2	-0.8	10.6	0.6	.	.	.
COc1cc(OC)cc(C(=O)NNC(=O)c2ccc(-n3cncn3)c([N+](=O)[O-])c2)c1	-1.3	3.6	0.0	1.8	11.1	6.0*	31.2*	2.8	17.5*
C=CCn1c(NCc2cc(Cl)ccc2O)nc2ccccc21	2.7	.	0.4	2.7	0.7	13.2*	24.9*	-0.2	9.1
CCOC(=O)C1(N(CC)CC)Sc2cc(C)ccc2NC1=O (configuration not stated)	0.3	-23.7	-0.2	0.9	12.1	-0.5	.	.	.
CCOC(=O)C[C@@H]1OC[C@H](C(C)C)N1S(=O)(=O)c1ccc(C)cc1	.	.	0.0	.	.	-0.6	.	.	.
COc1ccc(-c2sc3ccccc3c2-c2cc(OC)ccc2C=O)cc1	.	.	0.1	.	.	-0.5	.	.	.
COc1cc(OC)c2ccc(=O)oc2c1C(CCN1CCCC(C)C1)c1ccc2c(c1)OCO2 (configuration not stated)	-3.4	42.3	0.0	0.2	-5.9	-0.3	.	.	.
CCOC(=O)N(C)c1c(CC)nc2c(OCc3ccccc3C)cccn12	.	-4.4	0.2	0.2	-5.1	-0.3	.	.	.
CCNC(=S)N(Cc1cc2cc(C)ccc2[nH]c1=O)C1CCCC1	1.5	.	0.3	0.9	15.5	11.3*	21.7*	-5.4	10.7
Cc1[nH]n(-c2ccccc2)c(=O)c1C(C[N+](=O)[O-])c1ccc(Br)cc1 (configuration not stated)	17.2	-8.9	-0.5	1.9	-5.2	3.2	.	.	.
O=C(Cc1ccccc1)N/N=C/C=C/c1ccccc1[N+](=O)[O-]	1.3	5.4	0.0	3.8	-4.4	7.0*	10.9*	7.6	9.8
O=C(c1ccc(-n2cncn2)c([N+](=O)[O-])c1)N1CCN(c2cccc(Cl)c2)CC1	0.8	21.4	0.7	-2.8	-6.3	5.8*	19.5*	5.4	5.7
CCCN1CCCc2ccccc21	0.1	.	0.0	-1.9	4.7	0.4	.	.	.
COc1ccc(CN=C2Nc3ccccc3CS2)cc1	2.2	.	0.9	-0.5	-4.7	7.7*	24.7*	4.1	2.7
Nc1cc(C(=O)OCC(=O)NCCCc2ccccc2)ccc1Cl	-0.9	.	-0.1	1.5	-0.6	9.0*	17.6*	-8.9	7.3
COc1ccc(CN2C[C@@H](CO)O[C@@H](n3cnc4c(NCc5ccncc5)ncnc43)C2)cc1	.	-1.8	0.2	1.5	9.5	-0.5	.	.	.
CCCCN1C[C@H](CSC)[C@@H](CC(=O)Nc2ccc(Br)cc2)C1=O	.	1.9	-0.2	0.3	7.7	36.6*	54.2*	8.2	24.6*
COc1ccc(NC(=O)CC2C(=O)N(C)C(=S)N2CCc2ccccc2F)cc1 (configuration not stated)	1.2	3.0	0.4	1.6	0.5	34.8*	45.8*	0.9	19.8*
CCN1C(=O)C(CC(=O)Nc2ccc(OC)cc2)N(CCc2ccccc2F)C1=S (configuration not stated)	2.1	-10.3	0.1	0.8	11.6	33.5*	33.6*	18.1*	21.3*
SMILES	NTR1 agonist	TAG inh	aDG glyco up	MC4R ag barr	MC4R antag cAMP	Tb MetRS inh	Tb MetRS conf	Jurkat tox	Tb MetRS inh FP
COc1ccc(NC(=O)c2ccc(-n3cncn3)c([N+](=O)[O-])c2)cc1OC	0.7	8.6	0.0	-3.7	1.8	15.4*	58.8*	2.9	32.8*
Oc1[nH]c(=S)sc1C=C1N=c2ccccc2=N1	0.5	15.9	-0.1	-2.7	-4.1	6.5*	14.6*	4.9	5.8
Cc1ccc(NC(=O)/C=N/OCC(=O)NCc2ccccc2Cl)cc1	0.5	-8.6	-0.1	0.9	-4.3	16.3*	29.3*	-10.8	12.5
COc1ccc(-c2oc3ccc(N4CCOCC4)cc3c2C#Cc2ccc(N)cc2)cc1	21.1	44.9	0.5	-1.0	10.2	-0.3	.	.	.
N#C/C(=C\C=C\c1ccccc1[N+](=O)[O-])C(=O)NCc1ccccc1	16.5	.	0.0	-2.6	1.5	12.8*	30.2*	77.4*	12.1
CCOc1ccc(CN(C)C(=O)c2cccc(S(=O)(=O)Nc3ccccc3OC)c2)cc1OC	.	-6.6	-0.1	0.8	-4.1	0.0	.	.	.
C[C@@H]1CN([C@H](C)CO)S(=O)(=O)c2ccc(C3=CCCCC3)cc2O[C@H]1CN(C)C(=O)Cc1cccnc1	.	15.9	0.1	2.5	7.3	-1.2	.	.	.
Cc1c(C(=O)NCc2cccc(C(F)(F)F)c2)sc(=O)n1Cc1ccccc1F	.	-2.5	0.8	1.1	17.3	-0.2	.	.	.
CCc1nc2c(OCCC3CCCCC3)cccn2c1N(C)C(=O)c1cccs1	.	-4.1	0.3	-3.6	7.9	-0.2	.	.	.
